Source: ChEMBL document CHEMBL1122497, “A polymeric drug for treatment of inflammatory bowel disease” (1983)
Values joined by “and” are separate entries in the source; they are usually repeats but may differ in a detail not shown here. Identical values can stand only once.

Assays:
[1] = species on record: Cavia porcellus; test: Tested for weight loss in guinea pig at 60 umol concentration of compound; type: functional
Procedure, shortened: (§1)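 Male Hartley guinea pigs (242-265 g), groups of 20, were gavaged twice daily with agent solutions or suspensions for 3 days. Then 5 wt % sterile degraded carrageenan was given as the sole drinking fluid, with dosing continued. Diarrhea was checked twice daily, body weight every 3 days, and necropsy done after 24 days of carrageenan.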

[2] = species on record: Cavia porcellus; test: Tested for cecal ulceration in diarrhea at 60 umol concentration of compound; type: functional; procedure, shortened: as §1
[3] = species on record: Cavia porcellus; test: Tested for cecal ulceration with mortality at 60 umol concentration of compound; type: functional
Procedure, shortened: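 Male Hartley guinea pigs (242-265 g, groups of 20) gavaged twice daily with 60 µmol doses as solution or suspension for 3 days. They were then given 5 wt % sterile degraded carrageenan as sole drinking fluid while dosing continued. Diarrhoea was checked twice daily and weight every 3 days. The study ended after 24 days of carrageenan, with necropsy and blind histology scored against untreated controls (Student's t test).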

[4] = species on record: Cavia porcellus; test: Tested for mean score after quantitative histological evaluation result in guinea pig; type: functional; set-up: scale not given here
Procedure, shortened: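 Carrageenan colitis in male Hartley guinea pigs: 3 days of twice-daily gavage, then 5 wt % degraded carrageenan drinking water for 24 days with dosing continued. All animals, including early deaths, were scored histologically, reviewed blind by two evaluators. Total points per group were averaged and compared with untreated controls by Student's t test.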

[5] = species on record: Cavia porcellus; test: Tested for cecal ulceration in necropsy at 60 umol concentration of compound; type: functional; procedure, shortened: as §1
[6] = species on record: Rattus norvegicus; test: Tested for peak serum concentration in rat; type: functional, organism-based
Procedure, shortened: (§2)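 Nonfasted female Sim:(SD)fBr rats (200-300 g), acclimated 72 h in metabolism cages, got a single oral dose (20 mg polymer or 16 mg SASP) as aqueous solution or suspension. Blood, urine and feces were collected to 96 h. Samples were β-glucuronidase-treated (37 °C, 18 h), acetylated, extracted and read fluorimetrically (ex 295, em 460 nm) against N-Ac-ASA standards.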

[7] = species on record: Rattus norvegicus; test: Tested for peak serum concentration in rat 6; type: functional, organism-based; procedure, shortened: as §2
[8] = species on record: Rattus norvegicus; test: Tested for peak serum concentration in rat 5; type: functional, organism-based; procedure, shortened: as §2
[9] = species on record: Rattus norvegicus; test: Tested for peak serum concentration in rat 4; type: functional, organism-based; procedure, shortened: as §2
[10] = test system: Rattus norvegicus; test: Tested for peak serum concentration in feces after oral administered dose in rat 4; type: functional; procedure, shortened: as §2
[11] = test system: Rattus norvegicus; test: Tested for peak serum concentration in feces after mean oral administered dose in rat; type: functional; procedure, shortened: as §2
[12] = test system: Rattus norvegicus; test: Tested for total administered dose in rat 5; type: functional; procedure, shortened: as §2
[13] = test system: Rattus norvegicus; test: Tested for peak serum concentration in urine after mean oral administered dose in rat; type: functional; procedure, shortened: as §2
[14] = test system: Rattus norvegicus; test: Tested for total administered dose in rat 4; type: functional
Procedure, shortened: (§3)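 Nonfasted female Sim:(SD)fBr rats (200-300 g), acclimated 72 h to metabolism cages, got one oral dose as aqueous solution or suspension. Blood, urine and feces were collected to 96 h. Samples were hydrolysed with β-glucuronidase (pH 6.9, 37 °C, 18 h), acetylated, extracted with 4-methyl-2-pentanone and back-extracted into pH 6.0 buffer. Total 5-ASA plus metabolites were read fluorimetrically (ex 295, em 460 nm) against N-Ac-ASA standards.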

[15] = test system: Rattus norvegicus; test: Tested for peak serum concentration in urine after oral administered dose in rat 6; type: functional; procedure, shortened: as §2
[16] = test system: Rattus norvegicus; test: (§4) Tested for peak serum concentration in feces after oral administered dose in rat 6; type: functional; procedure, shortened: as §2
[17] = test system: Rattus norvegicus; test: Tested for peak serum concentration in urine after oral administered dose in rat 4; type: functional; procedure, shortened: as §2
[18] = test system: Rattus norvegicus; test: Tested for peak serum concentration in feces after oral administered dose in rat 5; type: functional; procedure, shortened: as §3
[19] = test system: Rattus norvegicus; test: Tested for peak serum concentration in urine after oral administered dose in rat 5; type: functional; procedure, shortened: as §2
[20] = test system: Rattus norvegicus; test: as §4; type: functional; procedure, shortened: as §3; remark: listed apart in the source
[21] = test system: Rattus norvegicus; test: Tested for peak serum concentration in feces after oral administered dose in rat 2; type: functional; procedure, shortened: as §2
[22] = test system: Rattus norvegicus; test: Tested for total administered dose in rat 2; type: functional; procedure, shortened: as §2
[23] = test system: Rattus norvegicus; test: (§5) Tested for peak serum concentration in feces after oral administered dose in rat 3; type: functional; procedure, shortened: as §2
[24] = test system: Rattus norvegicus; test: Tested for peak serum concentration in urine after oral administered dose in rat 1; type: functional; procedure, shortened: as §2
[25] = test system: Rattus norvegicus; test: as §5; type: functional; procedure, shortened: as §2; remark: listed apart in the source
[26] = test system: Rattus norvegicus; test: Tested for peak serum concentration in feces after oral administered dose in rat 1; type: functional; procedure, shortened: as §2
[27] = test system: Rattus norvegicus; test: Tested for peak serum concentration in urine after oral administered dose in rat 2; type: functional; procedure, shortened: as §2
[28] = test system: Rattus norvegicus; test: Tested for peak serum concentration in urine after oral administered dose in rat 3; type: functional; procedure, shortened: as §2
[29] = test system: Rattus norvegicus; test: Tested for total administered dose in rat 1; type: functional; procedure, shortened: as §2

## Nc1ccc(S(=O)(=O)Nc2ccccn2)cc1 [SULFAPYRIDINE]
[1]
  Weight loss: 17 g
[2]
  Incidence: 80%
[3]
  Incidence: 15%
[4]
  Mean score: 3.11
[5]
  Incidence: 90%

## O=C(O)c1cc(/N=N/c2ccc(S(=O)(=O)Nc3ccccn3)cc2)ccc1O
[6]
  Concentration: 2.5 nM ml-1 and 5.6 nM ml-1
[7]
  Concentration: 4.8 nM ml-1
[8]
  Concentration: 4 nM ml-1
[9]
  Concentration: 7.9 nM ml-1

## O=C(O)c1cc(/N=N/c2ccc(S(=O)(=O)Nc3ccccn3)cc2)ccc1O [SULFASALAZINE]
[1]
  Weight loss: 44 g
[2]
  Incidence: 100%
[10]
  Dose: 7.7%
[11]
  Percent of oral dose recovered in feces: 11% and 14.7%
[3]
  Incidence: 40%
[12]
  Dose: 17.2%
[13]
  Dose: 3.7%
[14]
  Dose: 10.7%
[15]
  Dose: 5%
[16]
  Dose: 16.4%
[4]
  Mean score: 2.68
[17]
  Dose: 3%
[18]
  Dose: 14%
[5]
  Incidence: 90%
[19]
  Dose: 3.2%
[20]
  Dose: 11.4%

## O=C([O-])c1cc(/N=N/c2ccc(S(=O)(=O)Nc3ccccn3)cc2)ccc1O.[Na+] [POLYMER OF SULFASALAZINE]
[21]
  Dose: 9.4%
[1]
  Weight loss: 37 g
[2]
  Incidence: 85%
[22]
  Dose: 18.9%
[11]
  Percent of oral dose recovered in feces: 12.3% and 20.2%
[3]
  Incidence: 25%
[13]
  Dose: 8%
[23]
  Dose: 29.7%
[24]
  Dose: 6.7%
[25]
  Dose: 22%
[26]
  Dose: 5.3%
[27]
  Dose: 9.5%
[4]
  Mean score: 2.16
[28]
  Dose: 7.7%
[29]
  Dose: 12%
[5]
  Incidence: 85%

## Nc1ccc(O)c(C(=O)O)c1 [MESALAMINE]
[1]
  Weight loss: 12 g
[2]
  Incidence: 83%
[3]
  Incidence: 28%
[4]
  Mean score: 2.4
[5]
  Incidence: 83%
